In ChEMBL document CHEMBL2346664, “Synthesis, characterization and in vitro anticancer evaluation of novel 1,2,4-triazolin-3-one derivatives” (2013):

Legend:
Format in all cases: functional
T47D = assay: Growth inhibition of human T47D cells assessed as cell growth at 10 uM after 48 hrs by sulforhodamine B assay; conditions: read-out: Activity
Procedure, shortened: (§1)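 NCI-60 single-dose screen at 10^-5 M. Cells plated at 5,000–40,000/well by doubling time and grown 24 h at 37 °C, 5% CO2, then drug added from DMSO stock for 48 h continuous exposure. Adherent cells fixed with cold TCA (final 10%), suspension cells with 16% TCA. SRB stain read at 515 nm. Reported as growth percent relative to untreated controls and time-zero plates.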

BT-549 = assay: Growth inhibition of human BT549 cells assessed as cell growth at 10 uM after 48 hrs by sulforhodamine B assay; conditions: BT-549, 48 h, read-out: Activity
Procedure, shortened: (§2)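 NCI-60 primary screen at a single dose of 10^-5 M. Output is mean growth percent of treated cells relative to untreated controls, where values between 0 and 100 indicate growth inhibition and values below 0 indicate cytotoxicity. Cells were plated 24 h before drug, incubated 48 h at 37 °C, 5% CO2, and stained with SRB after TCA fixation. Suspension cells were fixed with 80% TCA (16% final).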

MDA-MB-231 = assay: Growth inhibition of human MDA-MB-231 cells assessed as cell growth at 10 uM after 48 hrs by sulforhodamine B assay; conditions: MDA-MB-231, 48 h, read-out: Activity
Procedure, shortened: (§3)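 NCI-60 primary single-dose screen at 10^-5 M, 48 h continuous exposure. Adherent cells were fixed with cold TCA (10% final) and suspension cells with 16% final TCA, then stained with 0.4% SRB in 1% acetic acid. Bound dye was solubilized in 10 mM Tris base and read at 515 nm. Output is growth percent relative to untreated controls, and GI% is 100 minus growth percent.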

DU-145 = assay: Growth inhibition of human DU145 cells assessed as cell growth at 10 uM after 48 hrs by sulforhodamine B assay; conditions: DU-145, 48 h, read-out: Activity; procedure, shortened: as §3
PC-3 = assay: Growth inhibition of human PC3 cells assessed as cell growth at 10 uM after 48 hrs by sulforhodamine B assay; conditions: PC-3, 48 h, read-out: Activity; procedure, shortened: as §1
UO-31 = assay: Growth inhibition of human UO31 cells assessed as cell growth at 10 uM after 48 hrs by sulforhodamine B assay; conditions: UO-31, 48 h, read-out: Activity; procedure, shortened: as §1
SN12C = assay: Growth inhibition of human SN12C cells assessed as cell growth at 10 uM after 48 hrs by sulforhodamine B assay; conditions: read-out: Activity; procedure, shortened: as §1
ACHN = assay: Growth inhibition of human ACHN cells assessed as cell growth at 10 uM after 48 hrs by sulforhodamine B assay; conditions: read-out: Activity; procedure, shortened: as §2
OVCAR-5 = assay: Growth inhibition of human OVCAR5 cells assessed as cell growth at 10 uM after 48 hrs by sulforhodamine B assay; conditions: OVCAR-5, 48 h, read-out: Activity; procedure, shortened: as §1
OVCAR-4 = assay: Growth inhibition of human OVCAR4 cells assessed as cell growth at 10 uM after 48 hrs by sulforhodamine B assay; conditions: OVCAR-4, 48 h, read-out: Activity; procedure, shortened: as §1
SNB-75 = assay: Growth inhibition of human SNB75 cells assessed as cell growth at 10 '-4 M after 48 hrs by sulforhodamine B assay; conditions: SNB-75, 48 h, read-out: Activity
UACC-257 = assay: Growth inhibition of human UACC257 cells assessed as cell growth at 10 uM after 48 hrs by sulforhodamine B assay; conditions: UACC-257, 48 h, read-out: Activity; procedure, shortened: as §1
SK-MEL-28 = assay: Growth inhibition of human SK-MEL-28 cells assessed as cell growth at 10 uM after 48 hrs by sulforhodamine B assay; conditions: SK-MEL-28, 48 h, read-out: Activity; procedure, shortened: as §1
Malme-3M = assay: Growth inhibition of human MALME-3M cells assessed as cell growth at 10 uM after 48 hrs by sulforhodamine B assay; conditions: read-out: Activity; procedure, shortened: as §3
SF-539 = assay: Growth inhibition of human SF539 cells assessed as cell growth at 10 uM after 48 hrs by sulforhodamine B assay; conditions: SF-539, 48 h, read-out: Activity; procedure, shortened: as §1
HT-29 = assay: Growth inhibition of human HT-29 cells assessed as cell growth at 10 uM after 48 hrs by sulforhodamine B assay; conditions: HT-29, 48 h, read-out: Activity; procedure, shortened: as §3
HCT-15 = assay: Growth inhibition of human HCT15 cells assessed as cell growth at 10 uM after 48 hrs by sulforhodamine B assay; conditions: HCT-15, 48 h, read-out: Activity; procedure, shortened: as §3
COLO 205 = assay: Growth inhibition of human COLO205 cells assessed as cell growth at 10 uM after 48 hrs by sulforhodamine B assay; conditions: COLO 205, 48 h, read-out: Activity; procedure, shortened: as §3
NCI-H322M = assay: Growth inhibition of human NCI-H322M cells assessed as cell growth at 10 uM after 48 hrs by sulforhodamine B assay; conditions: read-out: Activity; procedure, shortened: as §1
NCI-H23 = assay: Growth inhibition of human NCI-H23 cells assessed as cell growth at 10 uM after 48 hrs by sulforhodamine B assay; conditions: NCI-H23, 48 h, read-out: Activity; procedure, shortened: as §3
HOP-92 = assay: Growth inhibition of human HOP92 cells assessed as cell growth at 10 uM after 48 hrs by sulforhodamine B assay; conditions: HOP-92, 48 h, read-out: Activity; procedure, shortened: as §3
HOP-62 = assay: Growth inhibition of human HOP62 cells assessed as cell growth at 10 uM after 48 hrs by sulforhodamine B assay; conditions: HOP-62, 48 h, read-out: Activity; procedure, shortened: as §3
RPMI-8226 = assay: Growth inhibition of human RPMI8226 cells assessed as cell growth at 10 uM after 48 hrs by sulforhodamine B assay; conditions: RPMI-8226, 48 h, read-out: Activity; procedure, shortened: as §1
MOLT-4 = assay: Growth inhibition of human MOLT4 cells assessed as cell growth at 10 uM after 48 hrs by sulforhodamine B assay; conditions: MOLT-4, 48 h, read-out: Activity; procedure, shortened: as §3
K562 = assay: Growth inhibition of human K562 cells assessed as cell growth at 10 uM after 48 hrs by sulforhodamine B assay; conditions: K562, 48 h, read-out: Activity; procedure, shortened: as §3
HL-60(TB) = assay: Growth inhibition of human HL-60(TB) cells assessed as cell growth at 10 uM after 48 hrs by sulforhodamine B assay; conditions: HL-60, 48 h, read-out: Activity
Procedure, shortened: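 NCI DTP single high-dose primary screen at 10^-5 M across 60 human tumour lines. Growth percent of treated cells is taken relative to untreated controls: values of 0–100 indicate growth inhibition and values below 0 indicate cytotoxicity. Both growth percent and percentage growth inhibition are reported.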

KM12 = assay: Growth inhibition of human KM12 cells assessed as cell growth at 10 '-8 M after 48 hrs by sulforhodamine B assay; conditions: KM12, 48 h, read-out: Activity

Compound | growth at 10 µM (T47D) | growth at 10 µM (BT-549) | growth at 10 µM (MDA-MB-231) | growth at 10 µM (DU-145) | growth at 10 µM (PC-3) | growth at 10 µM (UO-31) | growth at 10 µM (SN12C) | growth at 10 µM (ACHN) | growth at 10 µM (OVCAR-5) | growth at 10 µM (OVCAR-4) | growth at 10 µM (UACC-257) | growth at 10 µM (SK-MEL-28) | growth at 10 µM (Malme-3M) | growth at 10 µM (SF-539) | growth at 10 µM (HT-29) | growth at 10 µM (HCT-15) | growth at 10 µM (COLO 205) | growth at 10 µM (NCI-H322M) | growth at 10 µM (NCI-H23) | growth at 10 µM (HOP-92) | also measured
Cc1cc(=O)oc2cc(OCCn3c(C)nn(-c4ccc(Cl)cc4)c3=O)ccc12 | 47.4% | 56.7% | 47.5% | 21.6% | 48.5% | 42.8% | 51.8% | 41.9% | 38.8% | 67.1% | 22.5% | 40.8% | 32.9% | 29.5% | 0.7% | 17.7% | 10.6% | 58.7% | 45.8% | 47.4% | growth at 100 µM (SNB-75): -25%; growth at 10 µM (HOP-62): 27.4%; growth at 10 µM (RPMI-8226): 31%; growth at 10 µM (MOLT-4): 37.6%; growth at 10 µM (K562): 16.3%; growth at 10 µM (HL-60(TB)): -5.7%; growth at 0.01 µM (KM12): 104%
Cc1nn(-c2ccc(Cl)cc2)c(=O)n1CCN1CCOCC1 | 78.3% | 61.5% | 57.3% | 78.5% | 80.8% | 66% | 89.6% | 38.7% | 92.4% | 93.4% | 73.4% | 92.9% | 59.1% | 67% | 104% | 74.2% | 107% | 92.2% | 64.5% | 30.1% | growth at 10 µM (HOP-62): 33.8%; growth at 10 µM (RPMI-8226): 83.1%; growth at 10 µM (MOLT-4): 90.9%; growth at 10 µM (K562): 70.1%; growth at 10 µM (HL-60(TB)): 105%
